# Reference: ChEMBL document CHEMBL3865799, “Synthesis of a series of novel dihydroartemisinin monomers and dimers containing chalcone as a linker and their anticancer activity” (Eur J Med Chem, 2016)
# Legend:
# [1] = Aqueous solubility of the compound at pH 7; type: physicochemical
# [2] = Cytotoxicity against human LS180 cells assessed as cell growth inhibition after 48 hrs by MTT assay; type: functional, cell-based; details: LS180, 48 h
# Outline: (§1)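 Adherent lines at 70–75% confluence, grown at 37 °C in 5% CO2 with 10% FCS. Exposed 48 h to compound in DMSO (vehicle <0.2% v/v). MTT dye added 3 h before termination; formazan dissolved in DMSO, OD 570 nm with 620 nm reference. Growth inhibition expressed as % of untreated; IC50 taken from the dose series.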
# Vero [3] = experiment: Selectivity index, ratio of IC50 for African green monkey Vero cells to IC50 for human MIAPaCa2 cells; type: functional
# Outline: (§2)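 Suspension cells were seeded at 1.5 × 10^4 per well and adherent lines at 70–75% confluence, then exposed to a range of concentrations. MTT was added 3 h before the end, formazan dissolved in DMSO, and OD read at 570 nm (reference 620 nm). Growth inhibition was taken relative to untreated cells. IC50 came from the MTT data; SI = IC50 in Vero cells / IC50 in the tumour line.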
# Vero [4] = experiment: Selectivity index, ratio of IC50 for African green monkey Vero cells to IC50 for human PC3 cells; type: functional; outline: as §2
# [5] = Cytotoxicity against human PC3 cells assessed as cell growth inhibition after 48 hrs by MTT assay; type: functional, cell-based; details: PC-3, 48 h
# Outline: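 Exposed 48 h to compound in DMSO (vehicle <0.2% v/v). MTT dye added 3 h before termination; formazan dissolved in DMSO, OD 570 nm with 620 nm reference. Growth inhibition expressed as % of untreated; IC50 taken from the dose series.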
# [6] = Cytotoxicity against human LS180 cells assessed as cell growth inhibition at 30 uM after 48 hrs by MTT assay; type: functional; details: LS180, 48 h, read-out: GI; outline: as §1
# [7] = Cytotoxicity against human HepG2 cells assessed as cell growth inhibition at 0.5 uM after 48 hrs by MTT assay; type: functional; details: HepG2, 48 h, read-out: GI; outline: as §1
# [8] = Cytotoxicity against human HL60 cells assessed as cell growth inhibition after 48 hrs by MTT assay; type: functional, cell-based; details: HL-60, 48 h
# Outline: (§3)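 HL-60 suspension cells, 1.5 × 10^4 per well, grown at 37 °C in 5% CO2 with 10% FCS. Treated 48 h with compound in DMSO (vehicle <0.2% v/v). MTT added 3 h before the end. Formazan dissolved in DMSO and read at 570 nm (reference 620 nm). % growth inhibition computed against untreated cells; IC50 taken from the concentration series.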
# HepG2 = experiment: Selectivity index, ratio of IC50 for African green monkey Vero cells to IC50 for human HepG2 cells; type: functional; outline: as §2
# [9] = Cytotoxicity against human PC3 cells assessed as cell growth inhibition at 1 uM after 48 hrs by MTT assay; type: functional; details: PC-3, 48 h, read-out: GI; outline: as §1
# [10] = Cytotoxicity against human HepG2 cells assessed as cell growth inhibition at 1 uM after 48 hrs by MTT assay; type: functional; details: HepG2, 48 h, read-out: GI; outline: as §1
# [11] = Cytotoxicity against human LS180 cells assessed as cell growth inhibition at 50 uM after 48 hrs by MTT assay; type: functional; details: LS180, 48 h, read-out: GI; outline: as §1
# [12] = Cytotoxicity against human PC3 cells assessed as cell growth inhibition at 30 uM after 48 hrs by MTT assay; type: functional; details: PC-3, 48 h, read-out: GI; outline: as §1
# [13] = Cytotoxicity against human HepG2 cells assessed as cell growth inhibition after 48 hrs by MTT assay; type: functional, cell-based; details: HepG2, 48 h; outline: as §1
# Vero [14] = experiment: Selectivity index, ratio of IC50 for African green monkey Vero cells to IC50 for human HL60 cells; type: functional; outline: as §2
# [15] = Cytotoxicity against human MIAPaCa2 cells assessed as cell growth inhibition at 10 uM after 48 hrs by MTT assay; type: functional; details: MIA PaCa-2, 48 h, read-out: GI; outline: as §1
# [16] = Cytotoxicity against human PC3 cells assessed as cell growth inhibition at 0.5 uM after 48 hrs by MTT assay; type: functional; details: PC-3, 48 h, read-out: GI; outline: as §1
# [17] = Selectivity index, ratio of IC50 for African green monkey Vero cells to IC50 for human LS180 cells; type: functional; outline: as §2
# [18] = Cytotoxicity against human HepG2 cells assessed as cell growth inhibition at 50 uM after 48 hrs by MTT assay; type: functional; details: HepG2, 48 h, read-out: GI; outline: as §1
# [19] = Cytotoxicity against human HL60 cells assessed as cell growth inhibition at 0.5 uM after 48 hrs by MTT assay; type: functional; details: HL-60, 48 h, read-out: GI; outline: as §3
# [20] = Cytotoxicity against human LS180 cells assessed as cell growth inhibition at 0.5 uM after 48 hrs by MTT assay; type: functional; details: LS180, 48 h, read-out: GI; outline: as §1
# [21] = Cytotoxicity against human MIAPaCa2 cells assessed as cell growth inhibition at 30 uM after 48 hrs by MTT assay; type: functional; details: MIA PaCa-2, 48 h, read-out: GI; outline: as §1
# [22] = Cytotoxicity against human HL60 cells assessed as cell growth inhibition at 50 uM after 48 hrs by MTT assay; type: functional; details: HL-60, 48 h, read-out: GI; outline: as §3
# [23] = Cytotoxicity against human MIAPaCa2 cells assessed as cell growth inhibition at 0.5 uM after 48 hrs by MTT assay; type: functional; details: MIA PaCa-2, 48 h, read-out: GI; outline: as §1
# [24] = Cytotoxicity against human MIAPaCa2 cells assessed as cell growth inhibition at 1 uM after 48 hrs by MTT assay; type: functional; details: MIA PaCa-2, 48 h, read-out: GI; outline: as §1
# [25] = Cytotoxicity against human MIAPaCa2 cells assessed as cell growth inhibition at 50 uM after 48 hrs by MTT assay; type: functional; details: MIA PaCa-2, 48 h, read-out: GI; outline: as §1
# [26] = Cytotoxicity against human HL60 cells assessed as cell growth inhibition at 30 uM after 48 hrs by MTT assay; type: functional; details: HL-60, 48 h, read-out: GI; outline: as §3
# [27] = Cytotoxicity against human HL60 cells assessed as cell growth inhibition at 1 uM after 48 hrs by MTT assay; type: functional; details: HL-60, 48 h, read-out: GI; outline: as §3
# [28] = Cytotoxicity against human HL60 cells assessed as cell growth inhibition at 10 uM after 48 hrs by MTT assay; type: functional; details: HL-60, 48 h, read-out: GI; outline: as §3
# [29] = Cytotoxicity against human HepG2 cells assessed as cell growth inhibition at 30 uM after 48 hrs by MTT assay; type: functional; details: HepG2, 48 h, read-out: GI; outline: as §1
# [30] = Cytotoxicity against human PC3 cells assessed as cell growth inhibition at 50 uM after 48 hrs by MTT assay; type: functional; details: PC-3, 48 h, read-out: GI; outline: as §1
# [31] = Cytotoxicity against human MIAPaCa2 cells assessed as cell growth inhibition after 48 hrs by MTT assay; type: functional, cell-based; details: MIA PaCa-2, 48 h; outline: as §1
# [32] = Cytotoxicity against human PC3 cells assessed as cell growth inhibition at 10 uM after 48 hrs by MTT assay; type: functional; details: PC-3, 48 h, read-out: GI; outline: as §1
# [33] = Lipophilicity, log P of the compound; type: physicochemical; details: octanol/water
# [34] = Cytotoxicity against human LS180 cells assessed as cell growth inhibition at 1 uM after 48 hrs by MTT assay; type: functional; details: LS180, 48 h, read-out: GI; outline: as §1
# [35] = Cytotoxicity against human LS180 cells assessed as cell growth inhibition at 10 uM after 48 hrs by MTT assay; type: functional; details: LS180, 48 h, read-out: GI; outline: as §1
# [36] = Cytotoxicity against human HepG2 cells assessed as cell growth inhibition at 10 uM after 48 hrs by MTT assay; type: functional; details: HepG2, 48 h, read-out: GI; outline: as §1
SMILES,solubility [1] [µg/mL],IC50 [2] [µM],Ratio IC50 (Vero [3]),Ratio IC50 (Vero [4]),IC50 [5] [µM],inhibition of growth at 30 µM [6] [%],inhibition of growth at 0.5 µM [7] [%],IC50 [8] [µM],Ratio IC50 (HepG2),inhibition of growth at 50 µM [11] [%],inhibition of growth at 30 µM [12] [%],IC50 [13] [µM],inhibition of growth at 50 µM [18] [%],inhibition of growth at 30 µM [21] [%],inhibition of growth at 50 µM [22] [%],inhibition of growth at 50 µM [25] [%],inhibition of growth at 30 µM [26] [%],inhibition of growth at 30 µM [29] [%],inhibition of growth at 50 µM [30] [%],logP [33],also measured
COc1cc(/C=C/C(=O)c2ccc(OCCO[C@H]3O[C@@H]4O[C@@]5(C)CC[C@H]6[C@H](C)CC[C@@H]([C@H]3C)[C@@]46OO5)cc2)cc(OC)c1OCCO[C@H]1O[C@@H]2O[C@@]3(C)CC[C@H]4[C@H](C)CC[C@@H]([C@H]1C)[C@@]24OO3,< 10,16,100,210,10,58.1,38.8,0.3,210,70.1,57.6,4,33.8 to 58.1,37.4 to 40.1,86.1,48.1,85.4,32.9,57.9,5.34 to 7.45,inhibition of growth at 1 µM [9]: 45.9%; inhibition of growth at 1 µM [10]: 41.5%; Ratio IC50 (Vero [14]): 88; inhibition of growth at 10 µM [15]: 38.7%; inhibition of growth at 0.5 µM [16]: 34.5%; Ratio IC50 [17]: 162; inhibition of growth at 0.5 µM [19]: 77.2%; inhibition of growth at 0.5 µM [20]: 15.3%; inhibition of growth at 0.5 µM [23]: 37.3%; inhibition of growth at 1 µM [24]: 38.1%; inhibition of growth at 1 µM [27]: 83.9%; inhibition of growth at 10 µM [28]: 84.6%; IC50 [31]: > 50 µM; inhibition of growth at 10 µM [32]: 50.2%; inhibition of growth at 1 µM [34]: 27.6%; inhibition of growth at 10 µM [35]: 44.6%; inhibition of growth at 10 µM [36]: 59.1%
C[C@H]1[C@@H](OCCOc2ccc(/C=C/C(=O)c3ccco3)cc2)O[C@@H]2O[C@@]3(C)CC[C@H]4[C@H](C)CC[C@@H]1[C@@]24OO3,< 10,> 50,59,94,24,26.9,1,0.7,68,28.3,55.1 to 58.1,22,26.9 to 42.6,39.8 to 67.3,91.7,77.5,89.1,25.2 to 67.3,69.4,5.34 to 7.45,inhibition of growth at 1 µM [9]: 15.8%; inhibition of growth at 1 µM [10]: 14.7%; Ratio IC50 (Vero [14]): 90; inhibition of growth at 10 µM [15]: 26.2%; inhibition of growth at 0.5 µM [16]: 15.1%; Ratio IC50 [17]: >200; inhibition of growth at 0.5 µM [19]: 38%; inhibition of growth at 0.5 µM [20]: 20%; inhibition of growth at 0.5 µM [23]: 18.4%; inhibition of growth at 1 µM [24]: 19.1%; inhibition of growth at 1 µM [27]: 57.5%; inhibition of growth at 10 µM [28]: 87.4%; IC50 [31]: > 50 µM; inhibition of growth at 10 µM [32]: 43.4%; inhibition of growth at 1 µM [34]: 25.7%; inhibition of growth at 10 µM [35]: 26.9%; inhibition of growth at 10 µM [36]: 24.8%
C[C@H]1[C@@H](OCCOc2ccc(/C=C/C(=O)c3ccccc3Cl)cc2)O[C@@H]2O[C@@]3(C)CC[C@H]4[C@H](C)CC[C@@H]1[C@@]24OO3,< 10,–,–,–,–,56.7,–,–,–,57.5,52.4,–,25.2,55.1,92.9,61.1,91.8,23.8,56.1,5.34 to 7.45,–
COc1cccc2c1C(=O)c1c(O)c3c(c(O)c1C2=O)C[C@@](O)(C(=O)CO)C[C@@H]3O[C@H]1C[C@H](N)[C@H](O)[C@H](C)O1 [DOXORUBICIN],–,0.84,–,–,–,–,–,–,–,–,–,0.54,–,–,–,–,–,–,–,–,–
COc1ccc(/C=C/C(=O)c2ccc(OCCO[C@H]3O[C@@H]4O[C@@]5(C)CC[C@H]6[C@H](C)CC[C@@H]([C@H]3C)[C@@]46OO5)cc2)c(OC)c1,< 10,–,–,–,–,27.5,–,–,–,29.6,38.2,–,25.1,24.8,85.7,41.7,83.5,18.2,46.9,5.34 to 7.45,–
